Experimental findings from ChEMBL document CHEMBL4145666, “In Search of Selectivity in Inhibition of ADAM10” (ACS Med Chem Lett, 2018) are described below.

Assay [1] concerns the target Disintegrin and metalloproteinase domain-containing protein 17 (Homo sapiens, UniProt P78536). Kind of assay: Inhibition of recombinant human C-terminal His6-tagged ADAM17 (Arg215 to Asn671 residues) expressed in baculovirus infected Sf21 cells using Mca-PLAQAV-Dpa-RSSSR-NH2 as substrate by fluorescence spectrophotometric method. The gist of the method: (§1)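 Enzymes and their substrates were obtained as in earlier work, and inhibition was run by a previously reported protocol. Ki values were measured in triplicate.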

The target in assay [2] is Macrophage metalloelastase (Homo sapiens, UniProt P39900). Kind of assay: Inhibition of recombinant human MMP12 catalytic domain using Mca-PLGL-DpaAR-NH2 as substrate by fluorescence spectrophotometric method. The gist of the method: as §1
Chain of Macrophage metalloelastase (P39900 whole entry, the tested form may be a part): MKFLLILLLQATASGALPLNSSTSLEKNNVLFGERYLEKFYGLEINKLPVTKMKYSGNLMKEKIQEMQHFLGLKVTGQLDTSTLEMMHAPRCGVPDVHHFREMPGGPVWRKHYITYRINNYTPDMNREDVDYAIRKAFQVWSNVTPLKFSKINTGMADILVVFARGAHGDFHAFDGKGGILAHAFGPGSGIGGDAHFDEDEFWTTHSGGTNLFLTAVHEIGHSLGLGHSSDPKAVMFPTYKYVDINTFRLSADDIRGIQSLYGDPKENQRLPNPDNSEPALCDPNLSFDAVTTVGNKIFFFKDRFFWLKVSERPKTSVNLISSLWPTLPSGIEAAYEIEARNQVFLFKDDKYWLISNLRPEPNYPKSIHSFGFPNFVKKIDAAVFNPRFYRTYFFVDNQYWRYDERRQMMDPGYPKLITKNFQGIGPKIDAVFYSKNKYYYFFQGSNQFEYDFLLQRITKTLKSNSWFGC
The target of another assay is Neutrophil collagenase (Homo sapiens, UniProt P22894). The assay can be described thus: Inhibition of recombinant human MMP8 catalytic domain (Phe99 to Gln269 residues) expressed in Escherichia coli using McaKPLGL-Dpa-AR-NH2 as substrate by fluorescence spectrophotometric method. The gist of the method:
as §1

Assay [3] has as its target T1, Disintegrin and metalloproteinase domain-containing protein 10 (Homo sapiens) (UniProt O14672).
T1 sequence (whole entry): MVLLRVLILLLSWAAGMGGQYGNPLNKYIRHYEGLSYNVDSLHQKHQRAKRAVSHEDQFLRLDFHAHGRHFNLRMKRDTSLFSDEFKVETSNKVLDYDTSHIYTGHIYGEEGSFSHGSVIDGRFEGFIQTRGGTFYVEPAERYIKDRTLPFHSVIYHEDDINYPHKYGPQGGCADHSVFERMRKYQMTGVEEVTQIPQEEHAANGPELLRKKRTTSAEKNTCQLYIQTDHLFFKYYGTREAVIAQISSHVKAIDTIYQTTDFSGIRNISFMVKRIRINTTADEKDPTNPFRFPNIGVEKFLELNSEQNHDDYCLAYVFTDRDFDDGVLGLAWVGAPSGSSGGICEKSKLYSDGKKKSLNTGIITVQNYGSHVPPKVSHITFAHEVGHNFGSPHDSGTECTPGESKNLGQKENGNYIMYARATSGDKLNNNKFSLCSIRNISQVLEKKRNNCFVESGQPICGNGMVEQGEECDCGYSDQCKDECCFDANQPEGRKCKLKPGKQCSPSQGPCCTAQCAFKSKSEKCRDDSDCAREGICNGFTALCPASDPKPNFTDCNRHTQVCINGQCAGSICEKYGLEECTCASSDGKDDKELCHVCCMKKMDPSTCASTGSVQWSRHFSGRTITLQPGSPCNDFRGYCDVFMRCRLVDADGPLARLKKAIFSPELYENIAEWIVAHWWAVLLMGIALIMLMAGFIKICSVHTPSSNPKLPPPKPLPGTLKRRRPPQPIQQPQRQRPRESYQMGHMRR
The assay can be described thus: Inhibition of recombinant human C-terminal His10-tagged ADAM10 (Thr214 to Glu672 residues) expressed in baculovirus infected Sf21 cells at 10 uM using McaKPLGL-Dpa-AR-NH2 as substrate by fluorescence spectrophotometric method relative to control. The procedure, abridged: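 Single inhibitor concentration of 10 μM, reported as percent inhibition. Enzymes and substrates as in earlier work, with inhibition run by a previously reported protocol.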

Chain of Neutrophil collagenase (P22894 whole entry, the tested form may be a part): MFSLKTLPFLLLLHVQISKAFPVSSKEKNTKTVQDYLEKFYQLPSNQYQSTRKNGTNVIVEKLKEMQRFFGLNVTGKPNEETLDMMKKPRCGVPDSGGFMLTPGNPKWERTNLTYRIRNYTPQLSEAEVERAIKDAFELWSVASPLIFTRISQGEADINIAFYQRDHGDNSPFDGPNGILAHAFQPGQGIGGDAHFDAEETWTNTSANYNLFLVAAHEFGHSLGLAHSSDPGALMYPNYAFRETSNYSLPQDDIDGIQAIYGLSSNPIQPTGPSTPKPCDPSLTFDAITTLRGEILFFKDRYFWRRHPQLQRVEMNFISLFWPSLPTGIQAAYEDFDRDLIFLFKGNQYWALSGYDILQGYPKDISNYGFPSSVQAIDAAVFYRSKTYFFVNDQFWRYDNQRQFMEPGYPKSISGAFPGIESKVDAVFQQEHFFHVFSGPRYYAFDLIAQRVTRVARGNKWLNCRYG
Chain of Disintegrin and metalloproteinase domain-containing protein 17 (P78536 whole entry, the tested form may be a part): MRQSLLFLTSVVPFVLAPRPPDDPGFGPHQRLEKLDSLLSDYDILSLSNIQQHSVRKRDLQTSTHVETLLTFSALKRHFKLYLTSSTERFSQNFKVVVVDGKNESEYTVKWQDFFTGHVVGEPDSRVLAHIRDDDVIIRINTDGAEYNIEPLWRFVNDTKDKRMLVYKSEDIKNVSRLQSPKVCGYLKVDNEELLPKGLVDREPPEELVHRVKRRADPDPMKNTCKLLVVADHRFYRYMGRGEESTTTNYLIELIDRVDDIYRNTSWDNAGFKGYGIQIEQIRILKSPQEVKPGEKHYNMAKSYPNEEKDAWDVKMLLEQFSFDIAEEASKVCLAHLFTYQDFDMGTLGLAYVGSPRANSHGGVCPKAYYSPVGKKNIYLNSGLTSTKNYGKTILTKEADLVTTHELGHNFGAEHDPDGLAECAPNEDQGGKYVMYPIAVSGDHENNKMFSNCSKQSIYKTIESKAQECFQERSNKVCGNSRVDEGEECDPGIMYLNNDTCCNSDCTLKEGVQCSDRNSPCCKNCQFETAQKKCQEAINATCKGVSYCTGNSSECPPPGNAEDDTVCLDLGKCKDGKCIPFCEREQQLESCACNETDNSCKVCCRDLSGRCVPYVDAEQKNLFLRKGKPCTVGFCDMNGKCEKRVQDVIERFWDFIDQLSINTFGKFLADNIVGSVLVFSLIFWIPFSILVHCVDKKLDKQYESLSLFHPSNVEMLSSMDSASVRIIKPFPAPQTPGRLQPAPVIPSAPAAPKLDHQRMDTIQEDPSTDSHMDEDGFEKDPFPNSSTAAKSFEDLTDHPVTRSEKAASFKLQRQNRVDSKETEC

As for `CN1CC2(CC2)C[C@H](C(=O)NO)[C@H]1C(=O)N1CCN(c2ccc(C(F)(F)F)cn2)CC1`, the values for the Ki (in assay [1]; in assay [2]; on Neutrophil collagenase) were 61 nM, 29.5 nM and 3.01 nM, respectively. The inhibition in assay [3] came to 3%.
